Results from article PMC4976804 (Current Alzheimer research, 2015).

Tests used:
[1] = system: inducible N2aTau^4RDΔK280 cells; assay: Inhibition of Tau aggregation in inducible N2a cells, ThS+ cells counted by FACS; assay type: cell-based
In short: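 Inducible N2a-Tau4RDΔK280 cells in suspension, with 0.0005% (12 µM) ThS added. Tau induced with 1 µg/ml doxycycline. Compound at 60 µM, or 0–60 µM, for 4 days at 37 °C. Floating and adherent cells pooled, pelleted and PBS-washed. ThS+ cells counted by flow cytometry (ex 495/em 519 nm). Induced DMSO-treated sample set to 100%.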

N2a cells = assay: Cell viability of uninduced N2a cells in the presence of compounds; assay type: cell-based; conditions: 60 µM compound, 4 days 37°C, untreated = 100%
In short: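 Uninduced N2a cells (no tau expression) grown 4 days at 37 °C in culture medium with test compound at 60 µM, or at several concentrations from 0 to 60 µM. Viability measured by MTT assay per kit instructions. Values normalised to the uninduced compound-untreated sample (100%).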

O=C(NNc1nc(-c2ccc([N+](=O)[O-])cc2)cs1)c1ccc2nc[nH]c2c1 [BSc3094]
amount of ThS-positive cells (FACS), in words ([1]; 15 µM in the medium, 4 days, N2a cells expressing K18ΔK280): decreases | reduction of Tau^4RDΔK280 aggregation in N2a cells compared to control ([1]; 60 µM compound, ThS+ cells by FACS): 93% | effectiveness in reducing aggregation in N2a cells relative to the best hits ([1]; compared to our best hits): 2-3 | viability N2a cells (MTT) (N2a cells): 101.9 ± 3.8%
